Assay results reported in ChEMBL document CHEMBL4765352, “Discovery of AdipoRon analogues as novel AMPK activators without inhibiting mitochondrial complex I” (Eur J Med Chem, 2020).
Calls of active or inactive are those of the source. The calls are words filed in the database; no cut-off is given here.

Legend:
[1] = Induction of glucose consumption in mouse C2C12 cells at 10 uM measured after 12 hrs by glucose oxidase method (reference value: 100 %); format: functional
Method in brief: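 Differentiated C2C12 myotubes were switched to DMEM containing 2.75 g/L glucose and treated for 12 h at 37 °C, with cell-free blank wells as reference. Glucose left in the medium was measured by the GOD-POD method at 570 nm. Consumption was derived by subtraction and expressed as percentage of the DMSO group.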

Huh-7 = test: Activation of AMPK in human HuH-7 cells assessed as increase in ACC phosphorylation at 1 to 20 uM measured after 2 to 12 hrs by Western blotting analysis; format: cell-based; conditions: filed as activator, dose 1-20 µM, time 2-12 hrs
Method in brief: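 HepG2 and HuH-7 cells in medium with 10% FBS and penicillin/streptomycin at 37 °C, 5% CO₂. Treated with a range of concentrations for 2 h, or with 10 μM over a time course. Cells lysed in RIPA buffer with protease/phosphatase inhibitors; ~30 µg protein per lane blotted for p-AMPK, AMPK, p-ACC, ACC, with GAPDH or β-actin as loading control. Detected by ECL.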

Mus musculus = test: Hypoglycemic activity in 6 hrs fasted ig dosed normal lean C57BL/6 mouse assessed as improved glucose tolerance pretreated for 2 hrs followed by glucose challenge and measured up to 90 mins post glucose challenge starting from 120 mins prior to […] by IPGTT; format: functional, organism-based; conditions: dose 25-100 mg/kg, time 210.0 min
Method in brief: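 C57BL/6 mice (male, 8-10 weeks, n=6 per group) fasted 6 h, then given compound or vehicle intragastrically. Two hours later, 20% glucose was injected i.p. at 2 g/kg. Tail-vein glucose read by glucometer at -120, 0, 20, 40, 60 and 90 min, and net AUC calculated. Doses were 25, 50 and 100 mg/kg.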

H9c2 = test: Activation of AMPK in rat H9C2 cells assessed as increase in phosphorylation of ACC at 1 to 20 uM incubated for 1 to 24 hrs by Western blot analysis; format: cell-based; conditions: dose 1-20 µM, time 1-24 hrs
Method in brief: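 Rat cardiac H9C2 cells treated with a concentration range for 2 h or 4 h, or with 10 μM over a time course. Lysates blotted for phosphorylated and total AMPK and ACC, detected by ECL.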

## CC(C)(Oc1ccc(Cl)cc1)C(=O)Nc1ccc(OCc2ccc(C#N)cc2)cc1
[1]
  Activity: 151.8%
Huh-7
  Activity: Active
Mus musculus
  Activity: Dose-dependent effect
H9c2
  Activity: inactive
